Most compounds without a hit are left out; they make up all but 1.5% or so of the library.
CCR6 antag – blocks CCL20-driven beta-arrestin recruitment at human CCR6; CHO-K1 CCR6 PathHunter beta-arrestin, luminescence, CCL20-stimulated; inhibition, % at 20 µM; 340,000 compounds, 0.49% hits;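 active = compounds whose inhibition of the agonist-driven luminescence signal at 20 µM reaches about 50%, limit read from the data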;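 note: cells stimulated with CCL20 at 14 nM final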
Target sequence (P51684 whole entry, looked up): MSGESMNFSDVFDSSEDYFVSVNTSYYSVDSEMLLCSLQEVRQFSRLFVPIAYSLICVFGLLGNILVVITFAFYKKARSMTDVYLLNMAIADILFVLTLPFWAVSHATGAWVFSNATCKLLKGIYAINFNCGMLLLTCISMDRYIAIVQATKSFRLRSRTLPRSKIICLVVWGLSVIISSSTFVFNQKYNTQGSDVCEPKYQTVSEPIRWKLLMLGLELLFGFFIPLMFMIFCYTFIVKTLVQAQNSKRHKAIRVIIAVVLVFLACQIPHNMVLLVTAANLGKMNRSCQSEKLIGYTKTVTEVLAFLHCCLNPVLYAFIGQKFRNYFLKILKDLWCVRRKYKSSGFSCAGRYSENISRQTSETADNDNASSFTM
CXCR6 block – blocks human CXCR6 beta-arrestin recruitment; O00574; CHO-K1 PathHunter CXCR6 beta-arrestin, luminescence; AID 602244; inhibition, % at 20 µM; 360,000 compounds, 0.36% hits; in the data active = inhibition above about 34%, passing the limit was not always enough;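 note: antagonist mode with CXCL16 agonist at 10 nM final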
Target sequence (O00574 whole entry, looked up): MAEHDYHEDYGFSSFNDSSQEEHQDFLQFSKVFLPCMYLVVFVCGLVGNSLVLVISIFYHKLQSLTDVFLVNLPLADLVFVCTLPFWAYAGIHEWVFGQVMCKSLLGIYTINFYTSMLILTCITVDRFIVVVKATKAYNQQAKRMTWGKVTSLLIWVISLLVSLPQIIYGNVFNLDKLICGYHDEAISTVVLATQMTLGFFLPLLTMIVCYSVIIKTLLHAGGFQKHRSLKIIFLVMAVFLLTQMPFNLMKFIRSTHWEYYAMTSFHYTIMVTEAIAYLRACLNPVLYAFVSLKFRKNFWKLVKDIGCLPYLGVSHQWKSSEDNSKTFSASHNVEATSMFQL
APJ antagonist – blocks the human apelin receptor APJ | 330,000 compounds, 0.32% hits | inhibition, % at 20 µM | CHO-K1 APJ beta-arrestin complementation, luminescence;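 active = inhibition above about 40% at 20 µM, limit read from the data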;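 note: cells challenged with 10 nM apelin-13 agonist together with compound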
EBI2 block – blocks human EBI2 receptor beta-arrestin signaling; P32249; EBI2 beta-arrestin recruitment, luminescence, 7a,25-OHC stimulated; inhibition, % at 5 µM; 360,000 compounds, 0.81% hits; AID 651636; in the data active = inhibition above about 38%;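 note: enzyme fragment complementation signal reports receptor beta-arrestin coupling in cells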
APJ ag – APJ receptor agonism; P35414; CHO-K1 APJ PathHunter beta-arrestin, luminescence; 0% DMSO wells, 100% apelin; activation, % at 20 µM; 330,000 compounds, 0.11% hits;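 active = activation more than six SD over the plate average, tested at 20 µM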
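Material: engineered CHO-K1 APJ arrestin reporter cells; amount: 1000 CHO-K1 reporter cells seeded per well; incubation: compound stimulation 90 min at 25 °C, detection 60 min; signal: luminescent beta-gal fragment complementation, chemiluminescent substrate; read-out basis: APJ agonist activity; controls: DMSO-only wells as negative, 10 nM Apelin-13 as positive control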
Large screens that a line does not name were inactive.

Cc1c(Cl)cccc1Nc1nc(N)nc(CSC(=S)N2CCOCC2)n1	none
CCOc1ccc(NC(=O)CCNC(=O)C2CCN(S(=O)(=O)c3ccccc3)CC2)cc1	none
Cc1[nH]n(-c2nc(-c3ccc(Cl)cc3)cs2)c(=O)c1N=Nc1ccc(O)cc1	EBI2 block 51.2
O=S(=O)(Nc1cc(Sc2cccc3cccnc23)c(O)c2ccccc12)c1ccc(F)cc1	CCR6 antag 65 (no result: CXCR6 block, APJ antagonist, EBI2 block, APJ ag)
Oc1cccc(/C=C/c2ccc3cccc(O)c3n2)c1	none
C=CCOc1ccc(/C=N/N2C(=O)C(CC(=O)Nc3ccc(F)cc3F)SC2=NC)cc1 (stereo unspecified)	none
O=[N+]([O-])c1ccc(S(=O)(=O)c2cccc(C(F)(F)F)c2)nc1	CXCR6 block 46.6 (no result: CCR6 antag)
O=C(NC(=S)Nc1ccc(-c2ccc(CO)o2)cc1)c1cccs1	APJ antagonist 51
CCN(CC)c1ccc(C(=S)N2CCN(c3ccccc3)CC2)cc1	EBI2 block 63.9
CCOc1ccccc1NC(=O)c1ccc(C(=O)Nc2ccccc2OCC)nc1	none
O=C(Cn1c(N2CCN(c3ccccc3)CC2)nc2ccccc21)c1ccccc1	CCR6 antag 50.3
CCOC(=O)COc1ccccc1/C=C\[N+](=O)[O-]	CCR6 antag 69, CXCR6 block 45 (no result: APJ antagonist, APJ ag)
C=C1C(=O)C=C2CN(C(=O)c3ccccc3)[C@@](Cc3ccc(F)cc3)(C(=O)OC)[C@@H]12	CCR6 antag 100.3, CXCR6 block 87.5, EBI2 block 75.7
COc1ccccc1CNC(=O)COC(=O)c1cc(-c2ccco2)nc2ccccc12	CCR6 antag 50.3
COc1ccc(/C=C2\SC(=N)N(c3nccs3)C2=O)cc1OC	CCR6 antag 59.4
Cc1ccc(C(=O)OCC(=O)c2ccc(S(=O)(=O)N3CCCCC3)cc2)o1	CCR6 antag 52.7
CC(NC(=O)C1CCCN1C(=O)c1cccs1)c1ccc(Cl)cc1Cl (stereo unspecified)	none (no result: CCR6 antag, APJ antagonist, APJ ag)
O=C(c1[nH]nc2c1CCc1ccccc1-2)N1CCN(Cc2ccc3c(c2)OCO3)CC1	EBI2 block 83.3
C=CCn1c(SCc2c(C)noc2C)nc2ccccc2c1=O	none
NC(=O)c1cc(-c2ccccc2)sc1NC(=O)Cc1ccc(S(=O)(=O)N2CCOCC2)s1	EBI2 block 50
C=CCOc1cccc(C(=O)N2CCCC(CCC(=O)NCc3ccccc3F)C2)c1 (stereo unspecified)	none
CCc1ccc2nc(NC(=O)C3CSC4(C)CCC(=O)N34)sc2c1 (stereo unspecified)	none
O=C(COC(=O)Cc1ccc(Br)cc1)NCc1ccc2c(c1)OCO2	none
CCOC(=O)C1=C(O)/C(=C/c2cn(CC(=O)NCC3CCCO3)c3ccccc23)SC1=Nc1ccc(C)cc1 (stereo unspecified)	EBI2 block 49
CC(C)(C)C1CCC(=NNC(=S)NCc2ccccc2)CC1 (stereo unspecified)	CCR6 antag 52
Cc1c(Cl)cccc1N1C(=O)C(N2C(=O)c3cccc([N+](=O)[O-])c3C2=O)C1c1cccs1 (stereo unspecified)	EBI2 block 48.1
Cc1cc(NS(=O)(=O)c2ccc(NC(=S)NC(=O)c3ccc(Cl)cc3Cl)cc2)no1	CCR6 antag 52
NC(=O)CSc1nc2cc(Cl)ccc2c(=O)n1C1CCCCC1	none
CCc1ccc2nc(SCC(=O)N3CC(=O)Nc4ccccc43)c(C#N)cc2c1	EBI2 block 48.5
O=C(Nc1ccc2c(c1)OCO2)N1CCN(c2ccccc2)CC1	none
CC(C)(C)N1C(=O)c2ccccc2NC(=O)C1C(=O)NCCc1ccccc1 (stereo unspecified)	none (no result: CCR6 antag, CXCR6 block, APJ antagonist, APJ ag)
C#CCN1N=C(c2ccc(C)cc2)CSC1=O	none
O=C1/C(=C\c2ccc(Cl)c(Cl)c2)CN(C(=O)CCN2CCOCC2)C/C1=C/c1ccc(Cl)c(Cl)c1	CCR6 antag 55.5, EBI2 block 89.6 (no result: APJ antagonist, APJ ag)
O=C(Nc1cc(NC(=O)c2ccccc2F)ccc1Cl)c1ccccc1	none
Cc1ccc(C(=O)c2c(C)oc3c2C(=O)C(=O)c2ccccc2-3)cc1	CCR6 antag 72, APJ ag 14
CCCCN1C(=O)C(=O)N(CC(=O)Nc2sc(C)c(C)c2C(=O)OC)C1=O	none
O=S(=O)(Nc1ccc(N=Nc2ccc(O)c3ccccc23)cc1)c1ccccc1	CCR6 antag 61, EBI2 block 47
O=S1(=O)C=C(Sc2nc3cc(Cl)ccc3o2)c2ccccc21	CCR6 antag 74, CXCR6 block 56
CCC1=NN(C(=O)c2cccc(Br)c2)C(O)(c2ccc(Br)cc2)C1 (stereo unspecified)	CCR6 antag 56.0
O=C1C(Nc2ccc(O)cc2)=C/C(=N/S(=O)(=O)c2cccs2)c2ccccc21	CCR6 antag 59 (no result: APJ antagonist, APJ ag)
CC[C@@H](NC(=O)[C@H](Cc1ccccc1)NC(=O)CC[C@H]1O[C@@H](n2ccc(=O)[nH]c2=O)[C@H](O)[C@@H]1O)c1ccccc1	none (no result: CCR6 antag, APJ antagonist, APJ ag)
N#CC(C#N)=c1ccc2c(c1)NC1(CCCCC1)N=2	CCR6 antag 54
CCn1nc([N+](=O)[O-])c(C(C#N)c2nc3cc(C(F)(F)F)ccc3s2)c(Cl)c1=O (stereo unspecified)	CCR6 antag 52.3, APJ antagonist 55.6
O=C1Nc2ccccc2/C1=N\N=C\c1ccc(O)c(O)c1	none
Cc1c(Cc2ccc3c(c2)OCO3)sc(NC(=O)c2ccccc2)c1C(N)=O	none
O=C(C=Cc1ccccc1)CC(c1ccccc1)N1CCOCC1 (stereo unspecified)	EBI2 block 48.0 (no result: APJ antagonist, APJ ag)
CC(NO)C(C)(C)NO (stereo unspecified)	CCR6 antag 58
CCOC(=O)c1ccc2ncc(C(=O)OCC)c(NCCN3CCOCC3)c2c1	none
CC1CCCN(C2=NC(=O)/C(=C/c3cn(-c4ccccc4)nc3-c3cccc(S(=O)(=O)N(C)C)c3)S2)C1 (stereo unspecified)	EBI2 block 68
Cc1ccccc1-n1c(C)cc(/C=C(\C#N)C(=O)NCC2CCCO2)c1C (stereo unspecified)	none
CC1CC(=O)C2=C(C1)Nc1ccccc1N=C2 (stereo unspecified)	none
COc1ccc(N2C(=O)c3ccccc3C2=O)cc1	none
O=[N+]([O-])c1cccc(/C=N\N=C2c3ccccc3-c3ccccc32)c1O	CCR6 antag 69, CXCR6 block 43, APJ antagonist 54
COc1ccc(NC(=O)Cc2ccccc2)cn1	none
Cc1ccc2cc3c(N)c(C(=O)N4CC(=O)Nc5ccccc54)sc3nc2c1	APJ antagonist 98 (no result: CCR6 antag, CXCR6 block, EBI2 block)
COc1cccc(-c2nc(-c3cccc(C)c3)nc3cc(Cl)ccc23)c1	none (no result: CCR6 antag, APJ antagonist, APJ ag)
C[C@@H]1COc2cccc(N3CCSCC3)c2S(=O)(=O)N1	none (no result: CCR6 antag, APJ antagonist, APJ ag)
NC(=O)c1ccc(N=Nc2c(-c3ccccc3)[nH]n(-c3ccccc3)c2=O)cc1	none (no result: CCR6 antag, CXCR6 block, EBI2 block)
Cc1ccc(C2=NOC(=O)/C2=C\C=C\c2ccccc2)cc1	CXCR6 block 48 (no result: APJ antagonist, APJ ag)
COc1cccc(NC(=O)N(C)C[C@@H]2OCc3cnnn3CCCC(=O)N([C@H](C)CO)C[C@@H]2C)c1	none (no result: CCR6 antag, APJ antagonist, APJ ag)
CN(C)c1ccc(/C=C2/C[N+](C)(C)C/C(=C/c3ccc(N(C)C)cc3)C2=O)cc1	CCR6 antag 62, CXCR6 block 49 (no result: APJ antagonist, APJ ag)
COc1cccc(NC(=O)CCC2CCN(Cc3nccs3)CC2)c1	none
